Tests used:
Format in all cases: cell-based
[1] = molecular target: Sodium-dependent serotonin transporter (Homo sapiens, UniProt P31645); assay: In vitro displacement of [3H]paroxetine from human serotonin transporter expressed in HEK293 cells
[2] = molecular target: Sodium-dependent noradrenaline transporter (Homo sapiens, UniProt P23975); assay: In vitro displacement of [3H]nisoxetine from human norepinephrine transporter expressed in HEK293 cells
Method in brief: (§1)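 Competitive binding using cloned human transporters expressed in HEK-293 cells. NET was labelled with [³H]nisoxetine and DAT with [³H]GBR12935, following a previously published procedure.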

[3] = molecular target: Sodium-dependent dopamine transporter (Homo sapiens, UniProt Q01959); assay: In vitro displacement of [3H]GBR-12935 from human dopamine transporter expressed in HEK293 cells; method in brief: as §1
Sodium-dependent dopamine transporter, sequence (Q01959 whole entry): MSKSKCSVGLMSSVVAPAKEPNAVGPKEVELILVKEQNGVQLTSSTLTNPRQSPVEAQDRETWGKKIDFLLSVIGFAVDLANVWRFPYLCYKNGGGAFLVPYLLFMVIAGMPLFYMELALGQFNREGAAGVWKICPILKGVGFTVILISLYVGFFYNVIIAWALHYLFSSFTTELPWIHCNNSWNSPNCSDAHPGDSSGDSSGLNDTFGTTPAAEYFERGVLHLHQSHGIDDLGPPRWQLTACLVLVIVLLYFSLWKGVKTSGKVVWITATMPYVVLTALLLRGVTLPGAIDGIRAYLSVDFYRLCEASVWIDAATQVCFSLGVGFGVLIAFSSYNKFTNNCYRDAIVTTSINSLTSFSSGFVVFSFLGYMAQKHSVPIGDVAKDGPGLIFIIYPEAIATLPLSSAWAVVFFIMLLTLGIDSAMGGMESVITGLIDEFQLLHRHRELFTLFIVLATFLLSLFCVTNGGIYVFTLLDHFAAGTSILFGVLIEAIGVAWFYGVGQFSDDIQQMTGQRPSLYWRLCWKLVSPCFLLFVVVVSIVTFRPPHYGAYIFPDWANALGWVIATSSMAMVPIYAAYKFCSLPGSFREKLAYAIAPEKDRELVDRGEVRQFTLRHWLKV

Sodium-dependent serotonin transporter, sequence (P31645 whole entry): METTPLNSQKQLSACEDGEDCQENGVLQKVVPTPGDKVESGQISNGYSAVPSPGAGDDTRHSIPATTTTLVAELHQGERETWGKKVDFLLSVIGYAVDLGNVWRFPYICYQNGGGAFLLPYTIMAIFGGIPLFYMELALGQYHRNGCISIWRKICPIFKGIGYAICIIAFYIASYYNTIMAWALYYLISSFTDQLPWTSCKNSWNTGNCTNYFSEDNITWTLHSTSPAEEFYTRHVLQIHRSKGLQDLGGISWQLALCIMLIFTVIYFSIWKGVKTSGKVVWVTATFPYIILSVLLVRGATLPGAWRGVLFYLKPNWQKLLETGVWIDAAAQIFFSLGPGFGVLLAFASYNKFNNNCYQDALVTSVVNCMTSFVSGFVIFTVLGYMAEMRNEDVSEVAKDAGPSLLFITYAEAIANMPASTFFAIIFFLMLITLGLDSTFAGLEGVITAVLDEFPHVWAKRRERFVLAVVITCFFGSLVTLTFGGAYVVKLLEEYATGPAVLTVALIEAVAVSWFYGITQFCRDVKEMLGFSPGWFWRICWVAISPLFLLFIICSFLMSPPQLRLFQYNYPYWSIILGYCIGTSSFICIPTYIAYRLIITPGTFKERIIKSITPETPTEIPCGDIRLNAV
Sodium-dependent noradrenaline transporter, sequence (P23975 whole entry): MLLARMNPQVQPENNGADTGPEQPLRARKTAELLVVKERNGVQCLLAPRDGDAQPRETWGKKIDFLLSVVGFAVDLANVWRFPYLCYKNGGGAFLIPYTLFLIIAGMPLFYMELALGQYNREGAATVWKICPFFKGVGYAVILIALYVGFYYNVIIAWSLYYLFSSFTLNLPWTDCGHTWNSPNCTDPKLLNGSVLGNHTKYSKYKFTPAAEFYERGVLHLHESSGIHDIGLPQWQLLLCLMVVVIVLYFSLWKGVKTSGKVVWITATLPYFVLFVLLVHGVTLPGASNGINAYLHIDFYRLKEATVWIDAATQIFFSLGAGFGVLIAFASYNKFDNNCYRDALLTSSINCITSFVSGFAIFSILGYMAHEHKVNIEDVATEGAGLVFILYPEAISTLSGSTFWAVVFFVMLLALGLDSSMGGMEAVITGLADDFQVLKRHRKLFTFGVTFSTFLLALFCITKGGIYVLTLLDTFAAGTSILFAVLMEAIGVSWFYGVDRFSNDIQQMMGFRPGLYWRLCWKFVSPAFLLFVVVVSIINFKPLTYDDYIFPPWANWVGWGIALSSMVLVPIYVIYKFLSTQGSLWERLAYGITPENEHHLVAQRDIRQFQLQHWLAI

Ki [1] [nM]	Ki [2] [µM]	Ki [3] [µM]	SMILES
30	4.44	5.3	Cc1ccc(Sc2ccccc2CN)c(N)c1
518	4.33	> 10	Cc1ccc(Sc2ccccc2CNCCCF)c(N)c1
1.07	–	–	CN(C)Cc1ccccc1Sc1ccc(I)cc1N
